Test results from ChEMBL document CHEMBL1147202, “Novel selective human melanocortin-3 receptor ligands: use of the 4-amino-1,2,4,5-tetrahydro-2-benzazepin-3-one (Aba) scaffold” (Bioorg Med Chem Lett, 2007).
One block for each compound: values may come before it.

How the values were obtained:
Melanocortin receptor 4 [1] = biological target: T1, Melanocortin receptor 4 (Homo sapiens, UniProt P32245); test: Maximum effect on human MC4R expressed in HEK293 cells assessed as intracellular cAMP accumulation at 0.0001 to 10 uM; type: functional, cell-based
Outline: (§1)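 Transfected HEK293 cells, grown in MEM with 10% FBS, seeded 48 h before assay (50,000 cells/well). Cells preincubated 1 min at 37 °C in Earle's balanced salt solution with IBMX, then exposed 3 min at 37 °C to peptide at 10−10 to 10−5 M. Reaction stopped with ice-cold Tris/EDTA and boiling for 7 min. cAMP in supernatant measured by [3H]cAMP/PKA competition against a standard curve. EC50 from nonlinear least-squares fit, two experiments in triplicate.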

[2] = biological target: T2, Melanocyte-stimulating hormone receptor (Homo sapiens, UniProt Q01726); test: Maximum effect on human MC1R expressed in HEK293 cells assessed as intracellular cAMP accumulation at 0.0001 to 10 uM; type: functional, cell-based; outline: as §1
Target sequence in this assay (Q01726 whole entry, looked up): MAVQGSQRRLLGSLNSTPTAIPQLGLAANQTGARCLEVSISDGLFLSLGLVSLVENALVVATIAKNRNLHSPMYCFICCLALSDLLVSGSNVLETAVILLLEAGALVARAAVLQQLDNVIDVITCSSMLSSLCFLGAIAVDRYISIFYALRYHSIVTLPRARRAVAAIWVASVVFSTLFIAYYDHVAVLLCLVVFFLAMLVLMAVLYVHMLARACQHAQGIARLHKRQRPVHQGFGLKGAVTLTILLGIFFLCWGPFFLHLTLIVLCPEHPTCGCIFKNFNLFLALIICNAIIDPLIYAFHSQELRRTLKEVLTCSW

Melanocortin receptor 5 [3] = biological target: T3, Melanocortin receptor 5 (Homo sapiens, UniProt P33032); test: Maximum effect on human MC5R expressed in HEK293 cells assessed as intracellular cAMP accumulation at 0.0001 to 10 uM; type: functional, cell-based; outline: as §1
Melanocortin receptor 3 [4] = biological target: T4, Melanocortin receptor 3 (Homo sapiens, UniProt P41968); test: Maximum effect on human MC3R expressed in HEK293 cells assessed as intracellular cAMP accumulation at 0.0001 to 10 uM; type: functional, cell-based; outline: as §1
Melanocortin receptor 4 [5] = biological target: T1, Melanocortin receptor 4; test: Displacement of [125I]NDPalphaMSH from human MC4R expressed in HEK293 cells; type: cell-based
Outline: (§2)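 Whole HEK293 cells stably expressing the receptor, seeded 48 h before assay (50,000 cells/well), washed with MEM/25 mM bicarbonate. Cells lysed with NaOH/Triton X-100 and counted by gamma counting. IC50 from nonlinear least-squares fit, two experiments in triplicate.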

Melanocortin receptor 5 [6] = biological target: T3, Melanocortin receptor 5; test: Effect on human MC5R expressed in HEK293 cells assessed as intracellular cAMP accumulation; type: functional, cell-based; outline: as §1
[7] = biological target: T2, Melanocyte-stimulating hormone receptor; test: Effect on human MC1R expressed in HEK293 cells assessed as intracellular cAMP accumulation; type: functional, cell-based; outline: as §1
Target sequence in this assay (Q01726 whole entry): as the sequence (Q01726 whole entry, looked up) above

Melanocortin receptor 5 [8] = biological target: T3, Melanocortin receptor 5; test: Displacement of [125I]NDPalphaMSH from human MC5R expressed in HEK293 cells; type: cell-based; outline: as §2
[9] = biological target: T2, Melanocyte-stimulating hormone receptor; test: Displacement of [125I]NDPalphaMSH from human MC1R expressed in HEK293 cells; type: cell-based; outline: as §2
Target sequence in this assay (Q01726 whole entry): as the sequence (Q01726 whole entry, looked up) above

Melanocortin receptor 3 [10] = biological target: T4, Melanocortin receptor 3; test: Displacement of [125I]NDPalphaMSH from human MC3R expressed in HEK293 cells; type: cell-based; outline: as §2
Melanocortin receptor 3 [11] = biological target: T4, Melanocortin receptor 3; test: Effect on human MC3R expressed in HEK293 cells assessed as intracellular cAMP accumulation; type: functional, cell-based; outline: as §1
Melanocortin receptor 4 [12] = biological target: T1, Melanocortin receptor 4; test: Effect on human MC4R expressed in HEK293 cells assessed as intracellular cAMP accumulation; type: functional, cell-based; outline: as §1

T1 sequence (P32245 whole entry): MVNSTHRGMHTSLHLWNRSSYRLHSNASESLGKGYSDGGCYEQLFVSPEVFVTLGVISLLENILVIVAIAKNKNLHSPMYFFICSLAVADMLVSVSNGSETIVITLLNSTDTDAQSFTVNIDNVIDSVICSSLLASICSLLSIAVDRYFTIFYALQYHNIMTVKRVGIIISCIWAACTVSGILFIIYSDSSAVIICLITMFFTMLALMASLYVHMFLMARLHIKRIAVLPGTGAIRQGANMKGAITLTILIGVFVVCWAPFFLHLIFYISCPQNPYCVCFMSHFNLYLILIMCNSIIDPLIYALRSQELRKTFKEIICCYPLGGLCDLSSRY
T4 sequence (P41968 whole entry): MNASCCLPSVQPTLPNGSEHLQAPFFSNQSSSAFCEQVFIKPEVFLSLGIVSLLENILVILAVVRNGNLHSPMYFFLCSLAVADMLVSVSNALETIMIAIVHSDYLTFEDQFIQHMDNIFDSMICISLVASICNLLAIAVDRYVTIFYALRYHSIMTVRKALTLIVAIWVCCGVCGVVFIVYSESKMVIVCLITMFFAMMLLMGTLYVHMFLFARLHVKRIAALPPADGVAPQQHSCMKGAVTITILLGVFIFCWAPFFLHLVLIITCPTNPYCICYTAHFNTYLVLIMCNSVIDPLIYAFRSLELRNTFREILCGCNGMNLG
T3 sequence (P33032 whole entry): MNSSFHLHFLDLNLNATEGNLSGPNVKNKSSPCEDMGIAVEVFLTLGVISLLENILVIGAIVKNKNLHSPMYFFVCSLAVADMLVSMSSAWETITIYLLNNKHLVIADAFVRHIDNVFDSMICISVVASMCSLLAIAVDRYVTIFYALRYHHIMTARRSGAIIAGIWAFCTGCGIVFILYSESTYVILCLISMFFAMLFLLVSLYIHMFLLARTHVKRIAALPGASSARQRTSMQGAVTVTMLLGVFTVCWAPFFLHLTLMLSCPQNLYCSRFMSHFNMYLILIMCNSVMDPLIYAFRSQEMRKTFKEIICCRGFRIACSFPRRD

Activity (Melanocortin receptor 4 [1]): 0%
Activity [2]: 0%
Activity (Melanocortin receptor 5 [3]): 0%
Activity (Melanocortin receptor 3 [4]): 0%
Structure (SMILES): CCCC[C@@H](NC(C)=O)C(=O)N[C@@H](CC(=O)O)C(=O)NC1Cc2ccccc2CN([C@@H](Cc2ccccc2)C(=O)N[C@@H](CCCNC(=N)N)C(=O)N[C@@H](Cc2c[nH]c3ccccc23)C(=O)N[C@@H](CCCCN)C(N)=O)C1=O (stereo not given in full)

Activity [2]: 100%
Structure (SMILES): CCCC[C@H](N)C(=O)N[C@H]1CC(=O)NCCCC[C@@H](C(N)=O)NC(=O)[C@H](Cc2c[nH]c3ccccc23)NC(=O)[C@H](CCCNC(=N)N)NC(=O)[C@@H](Cc2ccc3ccccc3c2)NC(=O)[C@H](Cc2cnc[nH]2)NC1=O

IC50 (Melanocortin receptor 4 [5]; hek293): > 10000 nM
EC50 (Melanocortin receptor 5 [6]; hek293): > 10000 nM
EC50 ([7]; hek293): > 10000 nM
IC50 (Melanocortin receptor 5 [8]; hek293): > 10000 nM
IC50 ([9]; hek293): > 10000 nM
IC50 (Melanocortin receptor 3 [10]; hek293): > 10000 nM
EC50 (Melanocortin receptor 3 [11]; hek293): > 10000 nM
EC50 (Melanocortin receptor 4 [12]; hek293): > 10000 nM
Structure (SMILES): CCCC[C@H](NC(C)=O)C(=O)N[C@@H](CC(=O)O)C(=O)N[C@H]1Cc2ccccc2CN([C@H](Cc2ccccc2)C(=O)N[C@@H](CCCN=C(N)N)C(=O)N[C@@H](Cc2c[nH]c3ccccc23)C(=O)N[C@@H](CCCCN)C(N)=O)C1=O

IC50 (Melanocortin receptor 4 [5]): 2000 nM
EC50 (Melanocortin receptor 5 [6]): 180 nM
EC50 [7]: 900 nM
IC50 (Melanocortin receptor 5 [8]): 123 nM
IC50 [9]: > 1000 nM
IC50 (Melanocortin receptor 3 [10]): 29 nM
EC50 (Melanocortin receptor 3 [11]): > 1000 nM
EC50 (Melanocortin receptor 4 [12]): 3200 nM
Structure (SMILES): CCCC[C@H](N)C(=O)N[C@H]1CC(=O)NCCCC[C@@H](C(N)=O)NC(=O)[C@H](Cc2c[nH]c3ccccc23)NC(=O)[C@H](CCCN=C(N)N)NC(=O)[C@@H](Cc2ccc(Cl)cc2)N2Cc3ccccc3CC(NC1=O)C2=O (stereo not given in full)

Activity (Melanocortin receptor 4 [1]): 33%
Activity [2]: 60%
Activity (Melanocortin receptor 5 [3]): 45%
Activity (Melanocortin receptor 3 [4]): 55%
Structure (SMILES): CCCC[C@H](N)C(=O)N[C@H]1CC(=O)NCCCC[C@@H](C(N)=O)NC(=O)[C@H](Cc2c[nH]c3ccccc23)NC(=O)[C@H](CCCNC(=N)N)NC(=O)[C@@H](Cc2ccc(Cl)cc2)N2Cc3ccccc3CC(NC1=O)C2=O (stereo not given in full)
